Test results as given in ChEMBL document CHEMBL4699542, “Design and synthesis of novel methoxypyridine-derived gamma-secretase modulators” (Bioorg Med Chem, 2020).
pEC50, pIC50: −log10 of the molar value. Calls of active or inactive are those of the source. The rule behind the calls is not given here.

Legend:
[1] = Half life in CD-1 mouse at 5 mg/kg, po administered as single dose measured up to 24 hrs; assay type: ADME, organism-based; conditions: in vivo
How it was run: (§1)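 Male CD-1 mice, 6–8 weeks old, single dose by tail vein (1 mg/kg, 3% NMP/45% PEG300/12% ethanol/40% water) or oral gavage (5 mg/kg, 5% NMP/95% PEG300). Retro-orbital plasma sampled 0.083 (iv only) to 24 h, n=3/timepoint, and analysed by HPLC/MS/MS. Non-compartmental analysis. Half-life taken from the terminal phase using ≥3 non-zero points after Tmax.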

[2] = molecular target: Gamma-secretase (Homo sapiens) (UniProt Q96BI3+Q9NZ42+Q8WW43+P49768+Q92542+P49810); experiment: Modulation of gamma secretase in human SH-SY5Y cells overexpressing wild type APP751 assessed as effect on total amyloid beta level by meso scale discovery; assay type: cell-based
How it was run: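 SHSY5Y cells stably overexpressing wild-type human APP751 treated with the compound over a concentration range. Aβ38, Aβ40, Aβ42 and total Aβ in the medium measured by MSD triplex immunoassay (4G8 detection, 2 h at room temperature). Concentrations back-fitted from standard curves.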

[3] = Metabolic stability in human liver microsomes assessed as parent compound remaining at 1 uM incubated for 30 mins; assay type: ADME, Microsome; conditions: microsomes, 0.5 h, 1 µM
How it was run: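 Test compound at 1 μM incubated 30 min with human, rat or mouse liver microsomes (1 mg/mL); parent remaining expressed as %.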

[4] = Volume of distribution at steady state in CD-1 mouse at 1 mg/kg, iv administered as single dose measured up to 24 hrs; assay type: ADME, organism-based; conditions: in vivo
How it was run: (§2)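 Male CD-1 mice, 6–8 weeks old, single tail-vein dose in 3% NMP/45% PEG300/12% ethanol/40% sterile water. Retro-orbital plasma (K3EDTA) taken at 0.083, 0.25, 0.5, 1, 2, 4, 8 and 24 h, n=3/timepoint, analysed by HPLC/MS/MS. Non-compartmental analysis (Model 201, uniform weighting); Tmax read directly from the data.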

[5] = In vivo modulation of gamma secretase in transgenic J20 mouse overexpressing human APP assessed as reduction in plasma amyloid beta42 level at 50 mg/kg, po administered via gavage for 3 consecutive days and measured after 4 hrs post last dose on day 3 by meso scale discovery relative to control; assay type: functional; set-up: scale not given: the % may be the effect or the level left; conditions: time 3 day
How it was run: (§3)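 Female J20 mice, 5–6 months old (n=5/dose), dosed orally at 25, 50 or 100 mg/kg or with vehicle (5% NMP/95% PEG300) for 3 consecutive days. Plasma was taken 4 h after the final dose. Aβ38/40/42 measured by Meso Scale multiplex immunoassay, with % reduction relative to vehicle. Mean ± SEM, ANOVA.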

[6] = Drug level in brain of transgenic J20 mouse overexpressing human APP at 25 mg/kg, po administered via gavage for 3 consecutive days and measured after 4 hrs post last dose on day 3 by HPLC-MS/MS analysis; assay type: ADME, organism-based; conditions: time 3 day, read-out: Ct
How it was run: (§4)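 Female J20 mice, 5–6 months old, given 25, 50 or 100 mg/kg orally (5% NMP/95% PEG300) daily for 3 days, n=5/dose. Plasma and brain taken 4 h after the final dose and analysed by LC-MS/MS. LLOQ was 1 ng/mL in plasma and 5 ng/g in brain.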

[7] = Cmax in CD-1 mouse at 5 mg/kg, po administered as single dose measured up to 24 hrs; assay type: ADME, organism-based; set-up: route oral, dose 5 mg/kg, time <=24; conditions: in vivo; how it was run: as §1
[8] = In vivo modulation of gamma secretase in transgenic J20 mouse overexpressing human APP assessed as reduction in plasma amyloid beta38 level at 100 mg/kg, po administered via gavage for 3 consecutive days and measured after 4 hrs post last dose on day 3 by meso scale discovery relative to control; assay type: functional; set-up: scale not given: the % may be the effect or the level left; conditions: time 3 day; how it was run: as §3
[9] = Drug level in plasma of transgenic J20 mouse overexpressing human APP at 25 mg/kg, po administered via gavage for 3 consecutive days and measured after 4 hrs post last dose on day 3 by HPLC-MS/MS analysis; assay type: ADME, organism-based; conditions: time 3 day; how it was run: as §4
[10] = In vivo modulation of gamma secretase in transgenic J20 mouse overexpressing human APP assessed as reduction in plasma amyloid beta38 level at 50 mg/kg, po administered via gavage for 3 consecutive days and measured after 4 hrs post last dose on day 3 by meso scale discovery relative to control; assay type: functional; set-up: scale not given: the % may be the effect or the level left; conditions: time 3 day; how it was run: as §3
[11] = Drug level in brain of transgenic J20 mouse overexpressing human APP at 100 mg/kg, po administered via gavage for 3 consecutive days and measured after 4 hrs post last dose on day 3 by HPLC-MS/MS analysis; assay type: ADME, organism-based; conditions: time 3 day, read-out: Ct; how it was run: as §4
[12] = In vivo modulation of gamma secretase in transgenic J20 mouse overexpressing human APP assessed as reduction in plasma amyloid beta38 level at 25 mg/kg, po administered via gavage for 3 consecutive days and measured after 4 hrs post last dose on day 3 by meso scale discovery relative to control; assay type: functional; set-up: scale not given: the % may be the effect or the level left; conditions: time 3 day; how it was run: as §3
[13] = Ratio of drug level in brain to plasma of transgenic J20 mouse overexpressing human APP at 50 mg/kg, po administered via gavage for 3 consecutive days and measured after 4 hrs post last dose on day 3 by HPLC-MS/MS analysis; assay type: ADME, organism-based; conditions: 72 h, time 3 day
How it was run: (§5)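 Female J20 mice, 5–6 months old (n=5/dose), dosed by oral gavage once daily for 3 days in 5% NMP/95% PEG300 vehicle. Sacrificed 4 h after the day-3 dose. Plasma and brain drug levels measured by LC-MS/MS (LLOQ 1 ng/mL plasma, 5 ng/g brain). Ratio = brain level/plasma level.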

[14] = molecular target: Gamma-secretase; experiment: Modulation of gamma secretase in human SH-SY5Y cells overexpressing wild type APP751 assessed as effect on amyloid beta40 level by meso scale discovery; assay type: cell-based
[15] = Drug level in plasma of transgenic J20 mouse overexpressing human APP at 100 mg/kg, po administered via gavage for 3 consecutive days and measured after 4 hrs post last dose on day 3 by HPLC-MS/MS analysis; assay type: ADME, organism-based; conditions: time 3 day; how it was run: as §4
[16] = In vivo modulation of gamma secretase in transgenic J20 mouse overexpressing human APP assessed as reduction in plasma amyloid beta40 level at 50 mg/kg, po administered via gavage for 3 consecutive days and measured after 4 hrs post last dose on day 3 by meso scale discovery relative to control; assay type: functional; set-up: scale not given: the % may be the effect or the level left; conditions: time 3 day; how it was run: as §3
[17] = molecular target: Gamma-secretase; experiment: Modulation of gamma secretase in human SH-SY5Y cells overexpressing wild type APP751 assessed as effect on amyloid beta38 level by meso scale discovery; assay type: cell-based
[18] = Tmax in CD-1 mouse at 5 mg/kg, po administered as single dose measured up to 24 hrs; assay type: ADME, organism-based; conditions: in vivo
How it was run: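 Male CD-1 mice, 6–8 weeks old, single oral gavage dose in 5% NMP/95% PEG300. Plasma (K3EDTA, retro-orbital, under isoflurane) taken at 0.25, 0.5, 1, 2, 4, 8 and 24 h, n=3/timepoint, analysed by HPLC/MS/MS. Non-compartmental extravascular analysis (Model 200); Tmax taken directly from the data.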

[19] = molecular target: Cytochrome P450 2D6 (Homo sapiens, UniProt P10635); experiment: Inhibition of recombinant CYP2D6 (unknown origin) by fluorescence-based assay; assay type: ADME
How it was run: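 Recombinant CYP isoforms (five tested) screened for inhibition in fluorescence-based assays; IC50 in μM.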

[20] = Ratio of drug level in brain to plasma of transgenic J20 mouse overexpressing human APP at 25 mg/kg, po administered via gavage for 3 consecutive days and measured after 4 hrs post last dose on day 3 by HPLC-MS/MS analysis; assay type: ADME, organism-based; conditions: 72 h, time 3 day; how it was run: as §5
[21] = Tmax in CD-1 mouse at 1 mg/kg, iv administered as single dose measured up to 24 hrs; assay type: ADME, organism-based; conditions: in vivo; how it was run: as §2

Cytochrome P450 2D6, sequence (P10635 whole entry, canonical isoform): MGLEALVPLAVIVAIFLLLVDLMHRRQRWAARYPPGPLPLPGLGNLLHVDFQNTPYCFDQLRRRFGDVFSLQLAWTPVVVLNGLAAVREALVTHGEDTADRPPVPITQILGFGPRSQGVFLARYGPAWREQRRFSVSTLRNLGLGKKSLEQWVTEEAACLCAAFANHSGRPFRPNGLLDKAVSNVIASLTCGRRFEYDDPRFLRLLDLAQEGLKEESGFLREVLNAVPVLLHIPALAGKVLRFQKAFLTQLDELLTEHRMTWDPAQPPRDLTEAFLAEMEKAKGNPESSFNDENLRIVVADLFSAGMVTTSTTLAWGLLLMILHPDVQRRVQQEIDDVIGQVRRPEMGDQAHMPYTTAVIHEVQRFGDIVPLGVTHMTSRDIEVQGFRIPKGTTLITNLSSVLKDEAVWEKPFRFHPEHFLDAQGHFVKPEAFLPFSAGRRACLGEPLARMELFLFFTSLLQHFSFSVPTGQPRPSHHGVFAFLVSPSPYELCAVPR

SMILES | t1/2 [1] [min] | Activity [2] | Stabilty [3] [%] | Vdss [4] [L/kg] | Activity [5] [%] | concentration at 72 h [6] [ng/g] | Cmax [7] [ng/mL] | Activity [8] [%] | concentration at 72 h [9] [ng/mL] | Activity [10] [%] | concentration at 72 h [11] [ng/g] | Activity [12] [%] | BPR [13] | pIC50 [14] | concentration at 72 h [15] [ng/mL] | Activity [16] [%] | pEC50 [17] | Tmax [18] [min] | pIC50 [19] | BPR [20] | other results
CCn1nc2c(c1Nc1nc(-c3ccc(-n4cnc(C)c4)c(OC)n3)cs1)CCC2 | 318 | inactive | 51 | 2.234 | 40 | 31 | 377 | 50 | 86 | 27 | 337 | 19 | 0.38 | 6.68 | 726 | 31 | 6.69 | 15 | < 4.00 | 0.37 | Tmax [21]: 4.98 min
COc1nc(-c2csc(Nc3c4c(nn3CCF)CCCC4)n2)ccc1-n1cnc(C)c1 | 156 | inactive | 100 | 2.826 | 48 | 39 | 167 | 45 | 72 | 33 | 105 | 18 | 0.42 | 7.00 | 183 | 36 | 6.73 | 60 | < 4.00 | 0.53 | Tmax [21]: 4.98 min
